What was measured:
acute kidney injury = assay: Ischemia/reperfusion-induced AKI model in mice; assay type: in vivo; conditions: mouse I/R AKI
AKR1B1 [1] = target: AKR1B1 (Mus musculus, UniProt P45376); assay: Methylglyoxylate-metabolizing; assay type: in vivo; conditions: i.p. 120 mg/kg, 18h
SCoR2 [2] = target: T1, SCoR2 (Mus musculus, UniProt Q9JII6); assay type: in vivo; conditions: i.p. 120 mg/kg, 18h
T1 sequence (Q9JII6 1-325): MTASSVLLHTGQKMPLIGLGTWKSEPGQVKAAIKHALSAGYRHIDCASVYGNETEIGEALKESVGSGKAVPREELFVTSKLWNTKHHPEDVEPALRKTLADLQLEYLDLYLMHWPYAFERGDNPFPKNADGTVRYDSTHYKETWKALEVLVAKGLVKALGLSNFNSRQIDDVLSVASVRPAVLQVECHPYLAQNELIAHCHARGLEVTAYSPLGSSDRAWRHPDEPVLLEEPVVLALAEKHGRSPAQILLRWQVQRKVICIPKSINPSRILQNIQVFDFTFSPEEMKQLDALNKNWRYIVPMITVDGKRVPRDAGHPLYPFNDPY
Summary of the method: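 Mice received test compound 120 mg/kg i.p. (vehicle DMSO); liver, lung, heart, brain and spleen were harvested 18 h later. Tissues were homogenized in 50 mM phosphate pH 7.0, 150 mM NaCl, 100 μM EDTA/DTPA, clarified at 20,000xg, 4°C, and protein measured by BCA. Lysate started reactions with 200 μM SNO-CoA and 100 μM NADPH in phosphate/EDTA/DTPA buffer; 2 min; triplicate; n≥3.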

AKR1B1 [3] = target: AKR1B1 (Homo sapiens, UniProt P15121); assay: Inhibition of methylglyoxylate-metabolizing activity of purified AKR1B1; assay type: biochemical; conditions: ratio of IC50 values
SCoR2 [4] = target: T1, SCoR2; assay: SNO-CoA-metabolizing activity in kidneys of treated mice; assay type: in vivo
Summary of the method: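 Mice got test compound i.p. with DMSO vehicle or were fed compound-containing diet; SCoR2-knockout mice served as comparators. Kidneys were taken 18 h after a single 20–120 mg/kg dose, or 24 h after I/R surgery done 18 h post-dose. Tissue was homogenized in 50 mM phosphate pH 7.0, 150 mM NaCl, 100 μM EDTA/DTPA, then clarified (20,000xg, 4°C) and BCA-normalized. Lysate started reactions with 200 μM SNO-CoA and 100 μM NADPH; 2 min, triplicate.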

SCoR2 [5] = target: T2, SCoR2 (Homo sapiens, UniProt P14550); assay: Differential scanning fluorimetry; assay type: binding; conditions: 5 μM SCoR2, 250 μM compound; SCoR2 alone 48.3 (buffer), 48.0 (1% DMSO)
T2 sequence (P14550 1-325): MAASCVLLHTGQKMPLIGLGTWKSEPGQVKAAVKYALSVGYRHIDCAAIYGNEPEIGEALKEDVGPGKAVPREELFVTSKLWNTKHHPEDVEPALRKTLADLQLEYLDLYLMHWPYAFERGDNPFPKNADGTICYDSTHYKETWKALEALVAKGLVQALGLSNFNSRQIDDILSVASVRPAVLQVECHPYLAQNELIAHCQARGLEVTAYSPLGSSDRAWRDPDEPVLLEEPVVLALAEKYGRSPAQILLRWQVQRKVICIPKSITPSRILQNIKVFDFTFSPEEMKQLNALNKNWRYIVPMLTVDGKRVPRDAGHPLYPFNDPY

SCoR2 (AKR1A1) = target: T3, SCoR2 (AKR1A1) (Homo sapiens, UniProt P14550); assay: Inhibition of DL-glyceraldehyde-metabolizing activity of purified SCoR2; assay type: biochemical; conditions: DL-glyceraldehyde as substrate, in vitro
T3 sequence (P14550 1-325): T2 sequence (P14550 1-325)
Summary of the method: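 Initial screen with recombinant human SCoR2 (C-terminal His tag, expressed in E. coli, Ni-NTA purified). The 1 ml cuvette held 20 nM SCoR2, 3 mM DL-glyceraldehyde and varying inhibitor in 50 mM phosphate pH 7.0. NADPH (100 μM) started the reaction, which ran 2 min. NADPH consumption slope was read spectrophotometrically and IC50 was obtained by curve fitting.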

[6] = 20 mg/kg i.p. 18 h before surgery, 24 h post-surgery
[7] = diet with 125 mg/kg diet for 3 weeks or 12 weeks

## O=C1NC(=O)C2(N1)c1ccccc1-c1ccc(C3CC3)cc12 (centres unmarked) [5-1]
Acute kidney injury; 120 mg/kg i.p. 18 h before surgery
  Protection against AKI: protected against AKI
AKR1B1 [1]
  Activity of kidney AKR1B1: did not inhibit
SCoR2 [2]
  Activity of SCoR2 in brain: not in brain
  Activity of SCoR2 in heart: inhibited
  Activity of SCoR2 in liver: inhibited
  Activity of SCoR2 in lung: inhibited
  Activity of SCoR2 in spleen: inhibited

## O=C1NC(=O)C2(N1)c1cc(F)ccc1-c1ccc(F)cc12 [Imirestat, imirestat]
Acute kidney injury; 20 mg/kg i.p. 18 h before surgery
  Protection against AKI: does not protect against AKI
Acute kidney injury; [6]
  Blood urea nitrogen (BUN) vs DMSO-treated mice: the same
  Serum creatinine vs DMSO-treated mice: the same
Acute kidney injury; [7]
  Protection against AKI: did not show protection against AKI
AKR1B1 [3]
  Times more potent at AKR1B1 (vs SCoR2): 1.2
SCoR2 [4]; 20 mg/kg i.p. 18 h before AKI surgery, 24 h post-surgery
  SNO-CoA-metabolic activity in kidneys following AKI: strongly inhibited
SCoR2 [4]; [7]
  SCoR2 activity in the kidney on drug diet: potently inhibited

## NC(=O)C1=CN([C@@H]2O[C@H](COP(=O)(O)OP(=O)(O)OC[C@H]3O[C@@H](n4cnc5c(N)ncnc54)[C@H](OP(=O)(O)O)[C@@H]3O)[C@@H](O)[C@H]2O)C=CC1 [NADPH]
SCoR2 [5]
  Melting temperature (Tm) of SCoR2, compound alone: 51.4 °C

## O=C1NC(=O)C2(N1)c1ccccc1-c1ccccc12 [compound 2]
SCoR2 (AKR1A1)
  Inhibition of SCoR2 / potency at SCoR2 (in words): less potent

## CC(/C=C1\SC(=S)N(CC(=O)O)C1=O)=C\c1ccccc1 [epalrestat, reference compound]
SCoR2 (AKR1A1)
  Inhibition of SCoR2 / potency at SCoR2 (in words): inhibit
